Source: ChEMBL document CHEMBL1806388, “3-(3-Phenoxybenzyl)amino-β-carboline: a novel antitumor drug targeting α-tubulin” (Bioorg Med Chem Lett, 2011)
Calls of active or inactive are those of the source. No cut-off for these calls is given here.

Columns and labels:
[1] = Cell cycle arrest in human HeLaS3 cells assessed as accumulation at G2/M phase at 150 nM after 48 hrs using propidium iodide staining by flow cytometry (reference value: 22.45%); conditions: HeLa S3
[2] = Cell cycle arrest in human HeLaS3 cells assessed as accumulation at S phase at 150 nM after 24 hrs using propidium iodide staining by flow cytometry (reference value: 19.62%); conditions: HeLa S3
[3] = Cell cycle arrest in human HeLaS3 cells assessed as accumulation at S phase at 150 nM after 48 hrs using propidium iodide staining by flow cytometry (reference value: 19.62%); conditions: HeLa S3
HeLa S3 [4] = assay: Induction of apoptosis in human HeLaS3 cells assessed as DNA fragmentation at 150 to 1000 nM after 48 hrs by electrophoresis analysis; assay type: functional, cell-based
In short: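 HeLa S-3 cells exposed to 0–1000 nM for 48 h; genomic DNA extracted and run on a 2% agarose gel next to a 100 bp ladder to look for fragmentation.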

[5] = Cell cycle arrest in human HeLaS3 cells assessed as accumulation at G2/M phase at 150 nM after 24 hrs using propidium iodide staining by flow cytometry (reference value: 22.45%); conditions: HeLa S3
[6] = Cytotoxicity against human HeLaS3 cells after 24 to 72 hrs by MTT assay; assay type: functional, cell-based; conditions: HeLa S3
In short: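 Growth inhibition of HeLa S-3 cells measured by MTT assay; IC50 taken as the drug concentration inhibiting cell growth by 50%. Values are mean ± S.D. of four independent experiments, each run in triplicate.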

HeLa S3 [7] = assay: Induction of apoptosis in human HeLaS3 cells assessed as increase of activated caspase 3 level by Western blot analysis; assay type: functional, cell-based; conditions: TDE = time-dependent effect
In short: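 Cleaved caspase-3 detected by Western blot of HeLa S-3 cell extracts after 6, 12, 24 or 48 h treatment; untreated extract as control, β-actin as loading control.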

[8] = Cell cycle arrest in human HeLaS3 cells assessed as accumulation at G2/M phase at 150 nM after 12 hrs using propidium iodide staining by flow cytometry (reference value: 22.45%); conditions: HeLa S3
HeLa S3 [9] = assay: Induction of apoptosis in human HeLaS3 cells assessed as fragmented nuclei at 150 to 1000 nM after 48 hrs using Hoechst 33342 staining by confocal laser microscopic analysis; assay type: functional, cell-based
In short: (§1)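 HeLa S-3 cells treated with 0, 150, 300 or 1000 nM for 48 h, then nuclei stained with Hoechst 33342 and examined by fluorescence microscopy for chromatin condensation and fragmented nuclei.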

Homo sapiens [10] = species on record: Homo sapiens; assay: Binding affinity to enolase in human HeLaS3 whole cell extract by MALDI/TOF-MS nalaysis
[11] = Cell cycle arrest in human HeLaS3 cells assessed as accumulation at sub-G1 phase at 150 nM after 12 hrs using propidium iodide staining by flow cytometry (reference value: 1.51%); conditions: HeLa S3
[12] = Cell cycle arrest in human HeLaS3 cells assessed as accumulation at S phase at 150 nM after 36 hrs using propidium iodide staining by flow cytometry (reference value: 19.62%); conditions: HeLa S3
[13] = Cell cycle arrest in human HeLaS3 cells assessed as accumulation at G1 phase at 150 nM after 36 hrs using propidium iodide staining by flow cytometry (reference value: 56.42%); conditions: HeLa S3
[14] = Cell cycle arrest in human HeLaS3 cells assessed as accumulation at sub-G1 phase at 150 nM after 36 hrs using propidium iodide staining by flow cytometry (reference value: 1.51%); conditions: HeLa S3
Homo sapiens [15] = species on record: Homo sapiens; assay: Binding affinity to alpha-tubulin in human HeLaS3 whole cell extract by MALDI/TOF-MS nalaysis
[16] = Cell cycle arrest in human HeLaS3 cells assessed as accumulation at G2/M phase at 150 nM after 36 hrs using propidium iodide staining by flow cytometry (reference value: 22.45%); conditions: HeLa S3
[17] = Cell cycle arrest in human HeLaS3 cells assessed as accumulation at sub-G1 phase at 150 nM after 48 hrs using propidium iodide staining by flow cytometry (reference value: 1.51%); conditions: HeLa S3
[18] = Cell cycle arrest in human HeLaS3 cells assessed as accumulation at sub-G1 phase at 150 nM after 24 hrs using propidium iodide staining by flow cytometry (reference value: 1.51%); conditions: HeLa S3
[19] = Cell cycle arrest in human HeLaS3 cells assessed as accumulation at G1 phase at 150 nM after 24 hrs using propidium iodide staining by flow cytometry (reference value: 56.42%); conditions: HeLa S3
[20] = Cell cycle arrest in human HeLaS3 cells assessed as accumulation at S phase at 150 nM after 12 hrs using propidium iodide staining by flow cytometry (reference value: 19.62%); conditions: HeLa S3
HeLa S3 [21] = assay: Induction of apoptosis in human HeLaS3 cells assessed as chromatin condensation at 150 to 1000 nM after 48 hrs using Hoechst 33342 staining by confocal laser microscopic analysis; assay type: functional, cell-based
In short: as §1

[22] = Cell cycle arrest in human HeLaS3 cells assessed as accumulation at G1 phase at 150 nM after 12 hrs using propidium iodide staining by flow cytometry (reference value: 56.42%); conditions: HeLa S3
[23] = Cell cycle arrest in human HeLaS3 cells assessed as accumulation at G1 phase at 150 nM after 48 hrs using propidium iodide staining by flow cytometry (reference value: 56.42%); conditions: HeLa S3

c1ccc(Oc2cccc(CNc3cc4c(cn3)[nH]c3ccccc34)c2)cc1
Activity [1]: 9.52%
Activity [2]: 15.9%
Activity [3]: 20.2%
Activity (HeLa S3 [4]): Active
Activity [5]: 30%
IC50 [6]: 0.074 µM
Activity (HeLa S3 [7]): tde
Activity [8]: 65.9%
Activity (HeLa S3 [9]): Active
Activity (Homo sapiens [10]): Active
Activity [11]: 9.72%
Activity [12]: 15.6%
Activity [13]: 19%
Activity [14]: 43.5%
Activity (Homo sapiens [15]): Active
Activity [16]: 19.2%
Activity [17]: 50.1%
Activity [18]: 32.7%
Activity [19]: 21.2%
Activity [20]: 15.4%
Activity (HeLa S3 [21]): Active
Activity [22]: 8.4%
Activity [23]: 18.4%

c1ccc(CNc2nccc3c2[nH]c2ccccc23)cc1
IC50 [6]: 24 µM

COc1ccccc1CNc1cc2c(cn1)[nH]c1ccccc12
IC50 [6]: 0.8 µM

COc1ccc(CNc2cc3c(cn2)[nH]c2ccccc23)c(OC)c1OC
IC50 [6]: 4 µM

FC(F)(F)c1cccc(CNc2cc3c(cn2)[nH]c2ccccc23)c1
IC50 [6]: 3.1 µM

O=[N+]([O-])c1cccc(CNc2cc3c(cn2)[nH]c2ccccc23)c1
IC50 [6]: > 30 µM

COc1cc(CNc2cc3c(cn2)[nH]c2ccccc23)cc(OC)c1OC
IC50 [6]: 0.22 µM

COc1ccc(CNc2cc3c(cn2)[nH]c2ccccc23)cc1
IC50 [6]: 20 µM

c1ccc(Oc2ccc(CNc3cc4c(cn3)[nH]c3ccccc34)cc2)cc1
IC50 [6]: 1.2 µM

Oc1cccc(CNc2cc3c(cn2)[nH]c2ccccc23)c1
IC50 [6]: 0.92 µM

COc1cccc(CNc2cc3c(cn2)[nH]c2ccccc23)c1
IC50 [6]: 0.79 µM

O=[N+]([O-])c1ccccc1CNc1cc2c(cn1)[nH]c1ccccc12
IC50 [6]: 14 µM

Oc1ccc(CNc2cc3c(cn2)[nH]c2ccccc23)cc1
IC50 [6]: 1.7 µM

Cc1ccc(CNc2nccc3c2[nH]c2ccccc23)cc1
IC50 [6]: 26 µM

COc1ccc(CNc2cc3c(cn2)[nH]c2ccccc23)c(OC)c1
IC50 [6]: 4.8 µM

Clc1cccc(CNc2cc3c(cn2)[nH]c2ccccc23)c1
IC50 [6]: 0.83 µM

c1ccc(Oc2ccc(CNc3nccc4c3[nH]c3ccccc34)cc2)cc1
IC50 [6]: 15 µM

c1ccc(COc2cccc(CNc3cc4c(cn3)[nH]c3ccccc34)c2)cc1
IC50 [6]: 0.38 µM

Clc1ccccc1CNc1nccc2c1[nH]c1ccccc12
IC50 [6]: 19 µM

Oc1ccccc1CNc1cc2c(cn1)[nH]c1ccccc12
IC50 [6]: 28 µM

Cc1cccc(CNc2cc3c(cn2)[nH]c2ccccc23)c1
IC50 [6]: 0.21 µM

COc1ccc(OC)c(CNc2cc3c(cn2)[nH]c2ccccc23)c1
IC50 [6]: 6.1 µM

Clc1cccc(CNc2nccc3c2[nH]c2ccccc23)c1
IC50 [6]: 20 µM

COc1cccc(OC)c1CNc1cc2c(cn1)[nH]c1ccccc12
IC50 [6]: 2.3 µM

Clc1ccc(CNc2cc3c(cn2)[nH]c2ccccc23)cc1
IC50 [6]: 6.1 µM

c1ccc(-c2ccc(CNc3cc4c(cn3)[nH]c3ccccc34)cc2)cc1
IC50 [6]: > 30 µM

FC(F)(F)c1ccccc1CNc1cc2c(cn1)[nH]c1ccccc12
IC50 [6]: 6.7 µM

COc1cccc(CNc2cc3c(cn2)[nH]c2ccccc23)c1OC
IC50 [6]: 3.2 µM

Clc1ccccc1CNc1cc2c(cn1)[nH]c1ccccc12
IC50 [6]: 1 µM

Cc1ccccc1CNc1nccc2c1[nH]c1ccccc12
IC50 [6]: 13 µM

COc1ccc(CNc2cc3c(cn2)[nH]c2ccccc23)cc1OC
IC50 [6]: > 100 µM

c1ccc(Oc2cccc(CNc3nccc4c3[nH]c3ccccc34)c2)cc1
IC50 [6]: 2.3 µM

c1ccc(-c2ccccc2CNc2cc3c(cn2)[nH]c2ccccc23)cc1
IC50 [6]: 3 µM

FC(F)(F)c1ccc(CNc2cc3c(cn2)[nH]c2ccccc23)cc1
IC50 [6]: 47 µM

Clc1ccc(CNc2nccc3c2[nH]c2ccccc23)cc1Cl
IC50 [6]: 20 µM

COc1cc(CNc2cc3c(cn2)[nH]c2ccccc23)cc(OC)c1
IC50 [6]: 1.7 µM

COc1ccccc1CNc1nccc2c1[nH]c1ccccc12
IC50 [6]: 15 µM

Oc1ccccc1CNc1nccc2c1[nH]c1ccccc12
IC50 [6]: 19 µM

COc1cccc(CNc2nccc3c2[nH]c2ccccc23)c1
IC50 [6]: 24 µM

c1ccc(CNc2cc3c(cn2)[nH]c2ccccc23)cc1
IC50 [6]: 0.11 µM

Clc1ccc(CNc2nccc3c2[nH]c2ccccc23)cc1
IC50 [6]: 18 µM

Cc1ccc(CNc2cc3c(cn2)[nH]c2ccccc23)cc1
IC50 [6]: 6.2 µM

Cc1ccccc1CNc1cc2c(cn1)[nH]c1ccccc12
IC50 [6]: 0.3 µM

COc1ccc(CNc2nccc3c2[nH]c2ccccc23)cc1
IC50 [6]: 22 µM

Cc1cccc(CNc2nccc3c2[nH]c2ccccc23)c1
IC50 [6]: 22 µM
